Results from ChEMBL document CHEMBL3045743, “Synthesis and herbicidal activity of isoindoline-1,3-dione substituted benzoxazinone derivatives containing a carboxylic ester group” (J Agric Food Chem, 2009).

Legend:
Oryza sativa [1] = assay: Phytotoxicity against Oryza sativa (rice) assessed as growth inhibition at 75 g.a.i/ha pre-emergent application measured after 15 days by greenhouse crop selectivity assay; format: organism-based, L.; details: in vivo, other, 360 h
In short: (§1)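 Pre-emergence greenhouse crop selectivity test on pot-grown plants in clay soil (pH 6.5, 1.7% organic matter, 37.5% clay, CEC 12.9 cmol/kg). Stock solutions were diluted with water and applied at 300, 150, 75 or 37.5 g a.i./ha, in triplicate. After 15 days, phytotoxicity was scored visually against untreated controls as % crop growth inhibition, averaged over the triplicates.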

Oryza sativa [2] = assay: Phytotoxicity against Oryza sativa (rice) assessed as growth inhibition at 37.5 g.a.i/ha pre-emergent application measured after 15 days by greenhouse crop selectivity assay; format: organism-based, L.; details: in vivo, other, 360 h; in short: as §1
Zea mays = assay: (§2) Phytotoxicity against Zea mays (maize) assessed as growth inhibition at 300 g.a.i/ha pre-emergent application measured after 15 days by greenhouse crop selectivity assay; format: organism-based; details: in vivo, other, 360 h; in short: as §1
Triticum aestivum = assay: Phytotoxicity against Triticum aestivum (wheat) assessed as growth inhibition at 150 g.a.i/ha pre-emergent application measured after 15 days by greenhouse crop selectivity assay; format: organism-based; details: in vivo, other, 360 h; in short: as §1
[3] = as §2; format: organism-based; details: in vivo, 300 g.a.i/ha, read-out: GI; in short: as §1
[4] = Phytotoxicity against Glycine max (soybean) assessed as growth inhibition at 75 g.a.i/ha pre-emergent application measured after 15 days by greenhouse crop selectivity assay; format: organism-based; details: in vivo, 75 g.a.i/ha, read-out: GI; in short: as §1
[5] = Phytotoxicity against Glycine max (soybean) assessed as growth inhibition at 300 g.a.i/ha pre-emergent application measured after 15 days by greenhouse crop selectivity assay; format: organism-based; details: in vivo, 300 g.a.i/ha, read-out: GI; in short: as §1
[6] = Phytotoxicity against Glycine max (soybean) assessed as growth inhibition at 150 g.a.i/ha pre-emergent application measured after 15 days by greenhouse crop selectivity assay; format: organism-based; details: in vivo, 150 g.a.i/ha, read-out: GI; in short: as §1
[7] = Phytotoxicity against Triticum aestivum (wheat) assessed as growth inhibition at 37.5 g.a.i/ha pre-emergent application measured after 15 days by greenhouse crop selectivity assay; format: organism-based; details: in vivo, 37.5 g.a.i/ha, read-out: GI; in short: as §1

In the case of CCOC(=O)C(CC)N1C(=O)C(C)Oc2cc(F)c(N3C(=O)C4=C(CCCC4)C3=O)cc21 (stereo unspecified), the “growth inhibition (GI)” value (Oryza sativa [1]) is reported as “Not Active”, the “growth inhibition (GI)” value (Oryza sativa [2]) is reported as “Not Active” and the “growth inhibition (GI)” value (Zea mays) is reported as “Not Active”. The “growth inhibition (GI)” value (Triticum aestivum) was “Not Active”.

With CCOC(=O)C(C)N1C(=O)C(C)Oc2cc(F)c(N3C(=O)C4=C(CCCC4)C3=O)cc21 (stereo unspecified) the “growth inhibition (GI)” value (Zea mays) was “Not Active”.

COC(=O)C(C)N1C(=O)C(C)Oc2cc(F)c(N3C(=O)C4=C(CCCC4)C3=O)cc21 (stereo unspecified) gave an inhibition at 360 h [3] greater than 10%.

C#CCN1C(=O)COc2cc(F)c(N3C(=O)C4=C(CCCC4)C3=O)cc21 [FLUMIOXAZIN] gave an inhibition at 360 h [4] greater than 10%, an inhibition at 360 h [5] greater than 10% and an inhibition at 360 h [6] greater than 10%. It also gave an inhibition at 360 h [7] greater than 10% and an inhibition at 360 h [3] greater than 10%.
